# From PubChem BioAssay
# Activity calls are given as the source filed them.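 How the source made its calls, unless noted: active means inhibition above 20% together with a positive visual image hit; inconclusive means visual image hit but inhibition not above 20%; inactive means no visual image hit.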
# Assays:
# [1] = inhibitors of TNFa-induced NFkB p65 translocation, primary screen, imaging, HUVEC, MLSMR starter and 10KST1 sets (AID 438); conditions: HUVEC TNFa-induced p65 nuclear translocation; cell count: measured here: nuclei count (cytotoxicity indicator), at 2.08 µM; inhibition: at 2 µM, stronger effect = higher value, 0% TNFa-plus-vehicle, 100% no-TNFa wells;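 further: compound added about 3h40 before a 20 min TNFalpha stimulation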;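 on inhibition: signal is the nuclear over cytoplasmic p65 intensity ratio per well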
# [2] = endothelial E-selectin expression blockers – imaging, HUVEC, immunofluorescence, MLSMR starter and 10KST1 sets, primary screen (AID 487;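 active means visually confirmed hit in the image check and inhibition above 20%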;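 on inhibition: signal is fraction of cell area covered by stained E-selectin grains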;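 on nuclei count: 100% = median nuclei count of all wells on the same plate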); conditions: HUVEC TNFalpha-induced E-selectin immunofluorescence imaging, at 2 µM; inhibition: stronger effect = higher value; nuclei count: measured here: cell number, toxicity
# [3] = Primary imaging screen for DUSP6 inhibitors that restore phospho-Erk in transfected HeLa cells, chemical complementation (AID 609;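 active means compounds giving at least 50% inhibition in the cell-based MKP-3 phosphatase rescue imaging test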;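 on inhibition: phospho-Erk level distribution per well compared with pooled transfected vehicle control wells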); conditions: HeLa MKP-3 transfected, phospho-Erk imaging KS statistic, at 10 µM, cells stimulated with TPA for 15 min
# [4] = molecular target: Dual specificity protein phosphatase 6 (Homo sapiens) (UniProt Q16828); test: as above; conditions: HeLa MKP-3 transfected, phospho-Erk imaging KS statistic; at 10 µM; stronger effect = higher value; cells stimulated with TPA for 15 min
# Chain of Dual specificity protein phosphatase 6 (Homo sapiens) (Q16828 whole entry, looked up): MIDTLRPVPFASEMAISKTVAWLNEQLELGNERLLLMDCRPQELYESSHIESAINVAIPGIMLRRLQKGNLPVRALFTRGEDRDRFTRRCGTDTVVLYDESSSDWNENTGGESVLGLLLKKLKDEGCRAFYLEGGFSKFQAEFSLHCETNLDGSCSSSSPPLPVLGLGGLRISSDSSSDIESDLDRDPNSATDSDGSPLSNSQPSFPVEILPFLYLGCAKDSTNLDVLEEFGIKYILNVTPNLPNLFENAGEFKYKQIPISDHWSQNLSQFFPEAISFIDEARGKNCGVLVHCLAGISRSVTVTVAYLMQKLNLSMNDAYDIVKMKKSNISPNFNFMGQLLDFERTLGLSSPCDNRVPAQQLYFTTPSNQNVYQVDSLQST
# [5] = molecular target: Voltage-gated potassium channel subunit beta-2 (Rattus norvegicus) (UniProt P62483); test: inhibitors of rat Kvbeta2 reductase activity – biochemical, NADPH fluorescence, primary screen (AID 622;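 active means fluorescence slope higher than the sample average by over 3 SD, cut at about -0.22 in these data, passing the limit was not always enough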;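 further: slope of raw intensity against log time taken from 70 to 1610 s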); conditions: recombinant KvBeta, 4-cyanobenzaldehyde reduction, at 10 µM, stronger effect = higher value
# Chain of Voltage-gated potassium channel subunit beta-2 (Rattus norvegicus) (P62483 whole entry, looked up): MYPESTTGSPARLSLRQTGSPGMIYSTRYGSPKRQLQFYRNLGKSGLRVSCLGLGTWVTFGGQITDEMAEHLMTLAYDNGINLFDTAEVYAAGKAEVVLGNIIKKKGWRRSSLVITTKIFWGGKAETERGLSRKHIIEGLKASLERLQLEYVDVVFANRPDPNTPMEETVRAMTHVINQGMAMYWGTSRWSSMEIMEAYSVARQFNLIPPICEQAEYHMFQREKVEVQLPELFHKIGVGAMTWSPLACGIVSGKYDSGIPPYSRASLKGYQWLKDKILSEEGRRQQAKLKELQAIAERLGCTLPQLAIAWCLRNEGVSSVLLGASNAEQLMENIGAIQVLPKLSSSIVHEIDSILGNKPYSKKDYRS
# [6] = molecular target: Voltage-gated potassium channel subunit beta-2 (Rattus norvegicus) (UniProt P62483); test: enhancers of rat Kvbeta2 NADPH turnover – biochemical, NADPH fluorescence, primary screen (AID 623;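 active means NADPH fluorescence slope more negative than the mean of all samples by about 3 SD, 99.7% confidence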;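 further: fluorescence intensity change per second fitted from 20 to 320 s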); conditions: Recombinant KvBeta, NADPH fluorescence decrease slope, 10 min; at 10 µM; stronger effect = lower value
# [7] = molecular target: Alpha-2C adrenergic receptor (Homo sapiens) (UniProt P18825); test: compounds altering alpha2C-coupled GIRK flux – cell-based, HEK293 alpha2C/GIRK1/2, thallium flux, primary screen (AID 624;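 active means fluorescence slope after compound addition differing from the mean of all screened samples at 99.7% confidence, in either direction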;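 further: slope of fluorescence ratio to pre-addition baseline per second over 15 to 24 s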); conditions: thallium flux BTC fluorescence, at 10 µM, actives lie on both sides
# Chain of Alpha-2C adrenergic receptor (Homo sapiens) (P18825 whole entry, looked up): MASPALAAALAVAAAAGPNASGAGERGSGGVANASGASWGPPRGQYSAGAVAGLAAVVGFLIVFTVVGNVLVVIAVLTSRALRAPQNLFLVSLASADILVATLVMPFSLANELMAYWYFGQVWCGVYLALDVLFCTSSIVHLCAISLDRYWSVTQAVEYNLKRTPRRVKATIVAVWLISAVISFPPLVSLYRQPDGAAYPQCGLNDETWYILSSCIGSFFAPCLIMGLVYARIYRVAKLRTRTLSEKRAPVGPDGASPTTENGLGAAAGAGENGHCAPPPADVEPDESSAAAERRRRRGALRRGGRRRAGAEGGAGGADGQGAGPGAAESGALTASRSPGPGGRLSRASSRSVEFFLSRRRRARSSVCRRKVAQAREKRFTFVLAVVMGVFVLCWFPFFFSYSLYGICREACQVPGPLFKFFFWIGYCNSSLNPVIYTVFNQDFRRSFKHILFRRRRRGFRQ
# [8] = inhibitors of larval lipid processing in zebrafish, primary screen, whole organism, PED6 fluorescence, gall bladder and intestine (AID 686;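 active means a full or partial loss of lipid-probe fluorescence in the fish gall bladder, intestine or both, judged by eye; inactive means no fluorescence loss, or compound toxic to the fish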;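 further: larvae 5 to 7 days old with five fish per well; signal comes from phospholipase A2 cleavage of quenched PED6 carried via bile; overnight exposure to compound and PED6 before scoring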); conditions: Zebrafish larvae PED6 lipid processing, fluorescence scoring; screened at 20 µM (by protocol)
# Method in brief: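 System: live zebrafish larvae aged 5-7 days, whole organism; measure: graded gall bladder and intestinal fluorescence inhibition per well; incubation: overnight exposure; reagent: ingested quenched lipid PED6 at 100 nM; signal: By-eye fluorescence microscopy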
# [9] = loss of swimming-algae plug formation – whole organism, Chlamydomonas reinhardtii, WT vs cilia-less mutant, absorbance, 96-well, primary screen (AID 463189;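 active means inhibition at or above 50% relative to wild type and mutant plate controls; inactive means inhibition below 50%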;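 further: 0% = wild type cc124 cells in DMSO and 100% = ciliumless bld1 mutant cells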); conditions: Chlamydomonas reinhardtii gravitaxis, OD600 absorbance, 2 days; at 10 µM; stronger effect = higher value
# [10] = measured here: cell density z-score
# [11] = measured here: nuclear c-Myc green intensity z-score
# [12] = measured here: nuclear pErk red intensity z-score, stronger effect = higher value
SMILES,cell count [1],inhibition [1],inhibition [2],nuclei count [2],"z-score [3, 10]","z-score [3, 11]","z-score [3, 12]",inhibition [4],fluorescence slope [5],NADPH fluorescence slope [6],slope [7],outcome [8],inhibition [9]
CCOC(=O)C1CCCN(c2nc3ccccc3nc2C(C#N)C(=O)OCCOC)C1 (stereo unspecified),542,-14.7% (inactive),-102% (inactive),160%,0.574,2.29,-0.983,4.72% (inactive),-0.48 (inactive),-4.8e-05 (inactive),0.0042 (inactive),active; weak signal in gallbladder and intestine,6.3% (inactive)
O=C(c1ccc(=O)oc1)N1CCN(c2ccc(F)cc2)CC1,328,-4.5% (inactive),-1.9% (inactive),95.2%,-0.519,-0.0445,0.228,17.4% (inactive),-0.364 (inactive),-4.3e-05 (inactive),0.00509 (inactive),inactive,31% (inactive)
OCCNc1nc(-c2ccccc2)c2ccccc2n1,419,-4.7% (inactive),-153% (inactive),133%,-0.162,1.09,-0.852,-10.1% (inactive),-0.341 (inactive),-1.3e-05 (inactive),0.00672 (inactive),inactive,-5.43% (inactive)
O=C1CCC(=O)N1c1nc2nc(-c3ccccc3)cc(-c3ccccc3)n2n1,360,-6.9% (inactive),-15.6% (inactive),91%,-0.411,1.12,0.232,5.42% (inactive),-0.467 (inactive),-3e-05 (inactive),0.00473 (inactive),inactive,46.1% (inactive)
CC1(C)Cc2c(C#N)c(NCc3ccco3)nc(-c3ccco3)c2CO1,598,3.9% (inactive),-12.9% (inactive),178%,0.978,-1.81,0.89,-6.86% (inactive),-0.29 (inactive),-9.7e-06 (inactive),0.00397 (inactive),active; weak signal in gallbladder and intestine,53.9% (active)
CCCCOc1ccc(CN(C)c2ncnc(N)n2)cc1,657,-1.7% (inactive),-51.5% (inactive),180%,-0.491,0.207,-0.506,5.57% (inactive),-0.503 (inactive),-0.00011 (inactive),0.00652 (inactive),inactive,29.8% (inactive)
CCN=C1SC(C(=O)Nc2ccc(Cl)c(Cl)c2)CC(=O)N1CC (stereo unspecified),388,-0.4% (inactive),-56.6% (inactive),133%,1.74,-1.1,-1.57,7.42% (inactive),-0.423 (inactive),-0.000131 (inactive),0.00577 (inactive),inactive,0.946% (inactive)
N/C(=N\c1nc2ccccc2o1)NC(=O)c1ccccc1NC(=O)c1ccccc1,614,5.2% (inactive),-20.4% (inactive),160%,1.3,-0.342,-0.375,2.46% (inactive),-0.361 (inactive),-2e-05 (inactive),0.0114 (inactive),inactive,9.27% (inactive)
Cc1nc(Nc2ncc3c(n2)CC(C)(C)CC3=O)nc2ccccc12,532,-10.9% (inactive),-13% (inactive),195%,-2.93,-0.197,3.21,-3.5% (inactive),-0.376 (inactive),-2.4e-05 (inactive),0.0055 (inactive),inactive,-7.48% (inactive)
CCn1cc(C(=O)NCCCN(C)C)c(=O)c2cc(F)c(N3CCN(C)CC3)cc21,360,-2.8% (inactive),-88% (inactive),130%,-0.583,1.7,-0.542,-7.28% (inactive),-0.286 (inactive),-5e-06 (inactive),0.00472 (inactive),inactive,22% (inactive)
Cc1cc(C)n(C(=O)CN2C(=O)CCC2=O)n1,406,-19% (inactive),-169% (inactive),155%,-0.373,-0.831,-0.956,-5.62% (inactive),-0.249 (inactive),1.9e-05 (inactive),0.00506 (inactive),inactive,17.3% (inactive)
O=C(NC1CCCCC1)N1CCSC1=Nc1ccccc1,490,-27.8% (inactive),-420% (inactive),202%,0.92,-1.53,0.173,24.4% (inactive),-0.495 (inactive),-9.6e-05 (inactive),0.00417 (inactive),inactive,11.3% (inactive)
